Laboratory results from ChEMBL document CHEMBL4184147, “Polyphenolic Phytochemicals in Cancer Prevention and Therapy: Bioavailability versus Bioefficacy” (J Med Chem, 2017).

What was measured:
NCI-H460 [1] = experiment: Cytotoxicity against human NCI-H460 cells assessed as decrease in cell viability after 48 hrs by MTT assay; format: functional, cell-based; details: NCI-H460, 48 h
BXPC-3 [2] = experiment: Cytotoxicity against human BxPC3 cells assessed as decrease in cell viability after 48 hrs by MTT assay; format: functional, cell-based; details: BXPC-3, 48 h
PANC-1 [3] = experiment: Cytotoxicity against human PANC1 cells assessed as decrease in cell viability after 48 hrs by MTT assay; format: functional, cell-based; details: PANC-1, 48 h
[4] = Cytotoxicity against human MML1 cells assessed as decrease in cell viability after 48 hrs by MTT assay; format: functional, cell-based
SK-MEL-2 [5] = experiment: Cytotoxicity against human SK-MEL-2 cells assessed as decrease in cell viability after 48 hrs by MTT assay; format: functional, cell-based; details: SK-MEL-2, 48 h
MDA-MB-231 [6] = experiment: Cytotoxicity against human MDA-MB-231 cells assessed as cell viability at 41 uM after 48 hrs by MTT assay; format: functional; details: MDA-MB-231, 48 h, read-out: Activity
T47D [7] = experiment: Cytotoxicity against human T47D cells assessed as cell viability at 41 uM after 48 hrs by MTT assay; format: functional; details: read-out: Activity
HT-29 [8] = experiment: Cytotoxicity against human HT-29 cells assessed as cell viability at 41 uM after 48 hrs by MTT assay; format: functional; details: HT-29, 48 h, read-out: Activity
COLO 201 [9] = experiment: Cytotoxicity against human COLO201 cells assessed as cell viability at 41 uM after 48 hrs by MTT assay; format: functional; details: COLO 201, 48 h, read-out: Activity
A549 [10] = experiment: Cytotoxicity against human A549 cells assessed as cell viability at 41 uM after 48 hrs by MTT assay; format: functional; details: A549, 48 h, read-out: Activity
NCI-H460 [11] = experiment: Cytotoxicity against human NCI-H460 cells assessed as cell viability at 41 uM after 48 hrs by MTT assay; format: functional; details: NCI-H460, 48 h, read-out: Activity
BXPC-3 [12] = experiment: Cytotoxicity against human BxPC3 cells assessed as cell viability at 41 uM after 48 hrs by MTT assay; format: functional; details: BXPC-3, 48 h, read-out: Activity
PANC-1 [13] = experiment: Cytotoxicity against human PANC1 cells assessed as cell viability at 41 uM after 48 hrs by MTT assay; format: functional; details: PANC-1, 48 h, read-out: Activity
[14] = Cytotoxicity against human MML1 cells assessed as cell viability at 41 uM after 48 hrs by MTT assay; format: functional; details: read-out: Activity
SK-MEL-2 [15] = experiment: Cytotoxicity against human SK-MEL-2 cells assessed as cell viability at 41 uM after 48 hrs by MTT assay; format: functional; details: SK-MEL-2, 48 h, read-out: Activity
U-87 MG [16] = experiment: Cytotoxicity against human U87 cells assessed as cell viability at 41 uM after 48 hrs by MTT assay; format: functional, U-87MG ATCC; details: read-out: Activity
LN-229 [17] = experiment: Cytotoxicity against human LN229 cells assessed as cell viability at 41 uM after 48 hrs by MTT assay; format: functional; details: LN-229, 48 h, read-out: Activity
[18] = Cmax in mouse at 10 mg/kg, iv by LC-MS/MS method; format: ADME, organism-based; set-up: dose 10 mg/kg, route intravenous; details: in vivo
Procedure, shortened: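 Mouse iv dosing used polyphenol dissolved in DMSO:ethanol (2:1), with total injected volume never above 30 μL. Plasma levels were measured by previously described methods.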

[19] = Plasma concentration in mouse at 100 mg/kg, po at 60 mins by LC-MS/MS method; format: ADME, organism-based
Procedure, shortened: (§1)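 For IV dosing, compound dissolved in DMSO:ethanol (2:1), total volume no more than 30 μL. For oral dosing, compound given in a self-microemulsifying delivery system (60% surfactant, emulsifier OP:Cremophor EL 1:1; 30% PEG 400; 10% ethyl oleate), total volume no more than 100 μL. Plasma levels measured by previously described methods.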

[20] = Plasma concentration in mouse at 10 mg/kg, iv at 60 mins by LC-MS/MS method; format: ADME, organism-based; procedure, shortened: as §1
Mus musculus [21] = experiment: Cmax in mouse at 100 mg/kg, po by HPLC method; format: ADME, organism-based; set-up: dose 100 mg/kg, route oral; details: in vivo
Procedure, shortened: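 For oral dosing, polyphenol was dissolved in a self-microemulsifying delivery system: 60% surfactant (emulsifier OP:Cremophor EL 1:1), 30% cosurfactant (PEG 400) and 10% oil (ethyl oleate). Total volume given was never above 100 μL. Plasma levels were quantified by previously described methods.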

Mus musculus [22] = experiment: Tmax in mouse at 100 mg/kg, po by HPLC method; format: ADME, organism-based; details: in vivo
Procedure, shortened: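 Given orally in a self-microemulsifying delivery system (60% surfactant, emulsifier OP:Cremophor EL 1:1; 30% PEG 400 cosurfactant; 10% ethyl oleate oil), total volume no more than 100 μL. Plasma levels measured by previously described methods.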

Lipid bilayer = experiment: Induction of DOPC/n-decane bilayer property changes assessed as concentration required to double gramicidin-induced quencher influx rate by […]
U-87 MG [23] = experiment: Cytotoxicity against human U87 cells assessed as decrease in cell viability after 48 hrs by trypan blue exclusion and LDH release
T47D [24] = experiment: Cytotoxicity against human T47D cells assessed as decrease in cell viability after 48 hrs by trypan blue exclusion and LDH release
A549 [25] = experiment: Cytotoxicity against human A549 cells assessed as decrease in cell viability after 48 hrs by trypan blue exclusion and LDH release; details: A549, 48 h
HT-29 [26] = experiment: Cytotoxicity against human HT-29 cells assessed as decrease in cell viability after 48 hrs by trypan blue exclusion and LDH release; details: HT-29, 48 h
LN-229 [27] = experiment: Cytotoxicity against human LN229 cells assessed as decrease in cell viability after 48 hrs by trypan blue exclusion and LDH release; details: LN-229, 48 h
COLO 201 [28] = experiment: Cytotoxicity against human COLO201 cells assessed as decrease in cell viability after 48 hrs by trypan blue exclusion and LDH release; details: COLO 201, 48 h
MDA-MB-231 [29] = experiment: Cytotoxicity against human MDA-MB-231 cells assessed as decrease in cell viability after 48 hrs by trypan blue exclusion and LDH release; details: MDA-MB-231, 48 h

- Cmax [18]: 81 µM
- concentration at 1 h [19]: < 1000 nM
- concentration at 1 h [20]: < 1000 nM
- Cmax (Mus musculus [21]): 27 µM
- Tmax (Mus musculus [22]): 15 min
- Activity (Lipid bilayer): 8.6 µM
SMILES: COc1cc(/C=C/C(=O)CC(=O)/C=C/c2ccc(O)c(OC)c2)ccc1O [CURCUMIN]
- IC50 (NCI-H460 [1]): 15 µM
- IC50 (BXPC-3 [2]): 29 µM
- IC50 (PANC-1 [3]): 53 µM
- IC50 [4]: 19 µM
- IC50 (SK-MEL-2 [5]): 36 µM
- viability at 41 µM (MDA-MB-231 [6]): 90%
- viability at 41 µM (T47D [7]): 88%
- viability at 41 µM (HT-29 [8]): 83%
- viability at 41 µM (COLO 201 [9]): 81%
- viability at 41 µM (A549 [10]): 96%
- viability at 41 µM (NCI-H460 [11]): 95%
- viability at 41 µM (BXPC-3 [12]): 102%
- viability at 41 µM (PANC-1 [13]): 99%
- viability at 41 µM [14]: 105%
- viability at 41 µM (SK-MEL-2 [15]): 97%
- viability at 41 µM (U-87 MG [16]): 92%
- viability at 41 µM (LN-229 [17]): 91%
- IC50 (U-87 MG [23]): 16 µM
- IC50 (T47D [24]): 19 µM
- IC50 (A549 [25]): 18 µM
- IC50 (HT-29 [26]): 14 µM
- IC50 (LN-229 [27]): 15 µM
- IC50 (COLO 201 [28]): 18 µM
- IC50 (MDA-MB-231 [29]): 12 µM
